According to ChEMBL document CHEMBL3244323, “[1-Penicillamine,2-leucine]oxytocin. Synthesis and pharmacological and conformational studies of a potent peptide hormone inhibitor” (J Med Chem, 1979):
Substitutions are numbered along the chain they refer to. Blank lines part the entries; values can stand above or below the compound they belong to. The source made the active and inactive calls. The rule behind the calls is not given here. *1 amine or outer side, *2 acyl side, *3 side chain or, on linkers, in order; H or OH if unused. Where a SMILES comes first, the peptide text is derived from it. Bridges are numbered along the chain shown (N, C = ends). [ ]: non-standard residue; d: D form. Tyr(3,5-Br2) = N[C@@H](Cc1cc(Br)c(O)c(Br)c1)C(=O)O; X1 = CCC(CC)(CC(=O)[*:1])S[*:2]; X2 = CC(C)(CC(=O)[*:1])S[*:2]; Pen = CC(C)(S)[C@H](N)C(=O)O

Tests used:
[1] = target: T1, Oxytocin receptor (Homo sapiens, UniProt P30559); experiment: Antagonist activity at oxytocin receptor (unknown origin) assessed as inhibition of agonist-induced oxytocic response; settings: read-out: pA2 (converted)
T1 sequence (P30559 whole entry): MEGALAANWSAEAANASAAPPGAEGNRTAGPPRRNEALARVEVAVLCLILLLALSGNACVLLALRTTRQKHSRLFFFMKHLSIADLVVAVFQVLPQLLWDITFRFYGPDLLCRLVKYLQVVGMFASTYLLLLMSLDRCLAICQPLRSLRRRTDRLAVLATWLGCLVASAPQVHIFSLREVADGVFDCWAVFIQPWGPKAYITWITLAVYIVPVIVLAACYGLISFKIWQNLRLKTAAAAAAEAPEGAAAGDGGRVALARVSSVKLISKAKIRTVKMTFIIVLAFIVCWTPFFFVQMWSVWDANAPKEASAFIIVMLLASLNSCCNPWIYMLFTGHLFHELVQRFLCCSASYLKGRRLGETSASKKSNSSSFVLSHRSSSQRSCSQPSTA
Method in brief: (§1)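 Isolated uteri from rats in natural estrus, suspended in Mg-free van Dyke-Hasting's solution with isotonic contraction recording, bath 30 °C. Antagonism of oxytocin was analysed by the Schild method. pA2 is the negative log of the average molar antagonist concentration that reduces the response to 2x units of oxytocin to the response to x units.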

[2] = target: T2, Oxytocin receptor (Rattus norvegicus, UniProt P70536); experiment: Antagonist activity at oxytocin receptor in rat assessed as inhibition of agonist-induced oxytocic response; settings: read-out: pA2 (converted); method in brief: as §1
T2 sequence (P70536 whole entry): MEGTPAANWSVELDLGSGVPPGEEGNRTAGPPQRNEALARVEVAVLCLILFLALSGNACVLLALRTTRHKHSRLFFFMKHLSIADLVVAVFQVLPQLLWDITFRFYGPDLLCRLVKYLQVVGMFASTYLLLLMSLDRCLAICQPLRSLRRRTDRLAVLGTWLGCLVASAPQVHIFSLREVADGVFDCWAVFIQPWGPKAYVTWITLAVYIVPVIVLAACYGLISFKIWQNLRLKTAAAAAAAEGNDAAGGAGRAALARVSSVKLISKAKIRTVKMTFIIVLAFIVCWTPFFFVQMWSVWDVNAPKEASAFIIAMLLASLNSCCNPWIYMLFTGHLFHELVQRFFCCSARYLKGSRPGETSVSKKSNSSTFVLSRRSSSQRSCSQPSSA

[3] = target: T3, Oxytocin receptor (Homo sapiens) (UniProt P30559); experiment: Agonist activity at oxytocin receptor (unknown origin)
T3 sequence (whole entry): T1 sequence (P30559 whole entry)

[4] = target: T4, Oxytocin receptor (Mus musculus) (UniProt P97926); experiment: Antagonist activity at oxytocin receptor in mouse mammary gland tissue assessed as inhibition of oxytocin-induced milk ejection by spectrophotometry
T4 sequence (whole entry): T2 sequence (P70536 whole entry) with V11I, E23A, R27L, Q33R, G159A, A169V, N245S, F344L, V361I
Method in brief: (§2)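 Mouse mammary gland tissue was incubated in vitro with oxytocin alone, or with oxytocin plus antagonist at up to 10^-5 M. Released milk was measured spectrophotometrically as absorbance. Values are mean ± SE from tissue of four mice.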

[5] = target: T4, Oxytocin receptor (Mus musculus); experiment: Antagonist activity at oxytocin receptor in mouse mammary gland tissue assessed as inhibition of oxytocin-induced milk ejection at 7.5X10'-6 M by spectrophotometry; method in brief: as §2
[6] = target: T2, Oxytocin receptor; experiment: Antagonist activity at oxytocin receptor in isolated rat uterus assessed as inhibition of oxytocin-induced oxytocic response; settings: read-out: pA2 (converted); method in brief: as §1
[7] = target: T5, Oxytocin receptor (Rattus norvegicus) (UniProt P70536); experiment: Antagonist activity at oxytocin receptor in isolated rat uterus assessed as inhibition of oxytocin-induced oxytocic response at 20:1 compound to oxytocin ratio pretreated up to 90 secs prior to oxytocin addition
T5 sequence (whole entry): T2 sequence (P70536 whole entry)

[8] = target: T5, Oxytocin receptor (Rattus norvegicus); experiment: Antagonist activity at oxytocin receptor in isolated rat uterus assessed as inhibition of oxytocin-induced oxytocic response at 20:1 compound to oxytocin ratio pretreated for 10 to 20 secs prior to oxytocin addition; settings: concentration not given here
[9] = target: T5, Oxytocin receptor (Rattus norvegicus); experiment: Antagonist activity at oxytocin receptor in isolated rat uterus assessed as inhibition of oxytocin-induced oxytocic response at 20:1 compound to oxytocin ratio followed by compound washout
[10] = target: T5, Oxytocin receptor (Rattus norvegicus); experiment: Antagonist activity at oxytocin receptor in isolated rat uterus assessed as incidence of regular phasic contractions of uterus at 0.25 ug/ml
[11] = target: T5, Oxytocin receptor (Rattus norvegicus); experiment: Antagonist activity at oxytocin receptor in isolated rat uterus assessed as inhibition of oxytocic response at 0.25 ug/ml pretreated for 30 secs prior to oxytocin addition relative to control
[12] = target: T5, Oxytocin receptor (Rattus norvegicus); experiment: Antagonist activity at oxytocin receptor in isolated rat uterus assessed as reduction of subsequent contractions at 0.25 ug/ml measured during 10 mins interval of compound dosing
[13] = target: T5, Oxytocin receptor (Rattus norvegicus); experiment: Antagonist activity at oxytocin receptor in isolated rat uterus assessed as inhibition of oxytocic response at 0.25 ug/ml added simultaneously with oxytocin
[14] = target: T5, Oxytocin receptor (Rattus norvegicus); experiment: Antagonist activity at oxytocin receptor in isolated rat uterus assessed as incidence of regular phasic contractions of uterus at 0.25 ug/ml measured during 6 mins interval of compound dosing
[15] = target: T5, Oxytocin receptor (Rattus norvegicus); experiment: Antagonist activity at oxytocin receptor in isolated rat uterus assessed as inhibition of oxytocin-induced contractions at 0.25 ug/ml dosed at the peak of first contraction measured during 10 mins interval of compound dosing
[16] = target: T5, Oxytocin receptor (Rattus norvegicus); experiment: Antagonist activity at oxytocin receptor in isolated rat uterus assessed as inhibition of oxytocin-induced oxytocic response at 0.25 ug/ml followed by compound washout
[17] = target: T4, Oxytocin receptor (Mus musculus); experiment: Agonist activity at oxytocin receptor in mouse mammary gland tissue assessed as milk-ejecting activity at 10^-5 M by spectrophotometry

Kb [1]: 0.17 µM
SMILES: CC[C@H](C)[C@@H]1NC(=O)[C@H](Cc2ccc(O)cc2)NC(=O)[C@@H](N)C(C)(C)SSC[C@@H](C(=O)N2CCC[C@H]2C(=O)N[C@@H](CC(C)C)C(=O)NCC(N)=O)NC(=O)[C@H](CC(N)=O)NC(=O)[C@H](CC(C)C)NC1=O (H-[Pen]YILNCPLG-NH2; disulfide 1-6)

Kb [1]: 0.0955 µM
SMILES: CC[C@H](C)[C@@H]1NC(=O)[C@H](Cc2ccc(O)cc2)NC(=O)CC(CC)(CC)SSC[C@@H](C(=O)N2CCC[C@H]2C(=O)N[C@@H](CC(C)C)C(=O)NCC(N)=O)NC(=O)[C@H](CC(N)=O)NC(=O)[C@H](CC(C)C)NC1=O (YILNCPLG-NH2; linker N-5 via X1)

Kb [1]: 0.115 µM
SMILES: CC[C@H](C)[C@@H]1NC(=O)[C@H](Cc2ccc(O)cc2)NC(=O)CC(C)(C)SSC[C@@H](C(=O)N2CCC[C@H]2C(=O)N[C@@H](CC(C)C)C(=O)NCC(N)=O)NC(=O)[C@H](CC(N)=O)NC(=O)[C@H](CCC(N)=O)NC1=O (YIQNCPLG-NH2; linker N-5 via X2)

Kb [2]: 0.0832 µM
SMILES: CC[C@H](C)[C@@H]1NC(=O)[C@H](Cc2cc(Br)c(O)c(Br)c2)NC(=O)CC(CC)(CC)SSC[C@@H](C(=O)N2CCC[C@H]2C(=O)N[C@@H](CC(C)C)C(=O)NCC(N)=O)NC(=O)[C@H](CC(N)=O)NC(=O)[C@H](CCC(N)=O)NC1=O ([Tyr(3,5-Br2)]IQNCPLG-NH2; linker N-5 via X1)

Activity [3]: 0.5 U/mg
SMILES: CC[C@H](C)[C@@H]1NC(=O)[C@H](CC(C)C)NC(=O)[C@@H](N)CSSC[C@@H](C(=O)N2CCC[C@H]2C(=O)N[C@@H](CC(C)C)C(=O)NCC(N)=O)NC(=O)[C@H](CC(N)=O)NC(=O)[C@H](CCC(N)=O)NC1=O (H-CLIQNCPLG-NH2; disulfide 1-6)

Activity [3]: 803 U/mg
SMILES: CC[C@H](C)[C@@H]1NC(=O)[C@H](Cc2ccc(O)cc2)NC(=O)CCSSCC(C(=O)N2CCC[C@H]2C(=O)N[C@@H](CC(C)C)C(=O)NCC(N)=O)NC(=O)[C@H](CC(N)=O)NC(=O)[C@H](CCC(N)=O)NC1=O (single isomer, unassigned)

inhibition [4]: Active | Kb [1]: 0.138 µM
SMILES: CC[C@H](C)[C@@H]1NC(=O)[C@H](Cc2ccc(O)cc2)NC(=O)[C@@H](N)C(C)(C)SSC[C@@H](C(=O)N2CCC[C@H]2C(=O)N[C@@H](CC(C)C)C(=O)NCC(N)=O)NC(=O)[C@H](CC(N)=O)NC(=O)[C@H](CCC(N)=O)NC1=O

Kb [2]: 0.0316 µM
SMILES: CC[C@H](C)[C@@H]1NC(=O)[C@H](Cc2ccc(O)cc2)NC(=O)CC(C)(C)SSC[C@@H](C(=O)N2CCC[C@H]2C(=O)N[C@@H](CC(C)C)C(=O)NCC(N)=O)NC(=O)[C@H](CC(N)=O)NC(=O)[C@H]([C@@H](C)O)NC1=O (YITNCPLG-NH2; linker N-5 via X2)

inhibition [5]: Active | Kb [6]: 0.0724 µM | inhibition [7]: Active | inhibition [8]: 50% | inhibition [9]: inactive | inhibition [11]: 60% | Activity [12]: Active | inhibition [13]: inactive | inhibition [15]: Active | inhibition [16]: inactive | Activity [17]: inactive
SMILES: CC[C@H](C)[C@@H]1NC(=O)[C@H](CC(C)C)NC(=O)[C@@H](N)C(C)(C)SSC[C@@H](C(=O)N2CCC[C@H]2C(=O)N[C@@H](CC(C)C)C(=O)NCC(N)=O)NC(=O)[C@H](CC(N)=O)NC(=O)[C@H](CCC(N)=O)NC1=O (H-[Pen]LIQNCPLG-NH2; disulfide 1-6)
Activity [10]: inactive | inhibition [14]: inactive

Kb [2]: 0.0891 µM
SMILES: CC[C@H](C)[C@@H]1NC(=O)[C@H](Cc2cc(Br)c(O)c(Br)c2)NC(=O)CCSSC[C@@H](C(=O)N2CCC[C@H]2C(=O)N[C@@H](CC(C)C)C(=O)NCC(N)=O)NC(=O)[C@H](CC(N)=O)NC(=O)[C@H](CCC(N)=O)NC1=O

Kb [1]: 0.0575 µM
SMILES: CC[C@H](C)[C@@H]1NC(=O)[C@H](Cc2ccc(O)cc2)NC(=O)CC(CC)(CC)SSC[C@@H](C(=O)N2CCC[C@H]2C(=O)N[C@@H](CC(C)C)C(=O)NCC(N)=O)NC(=O)[C@H](CC(N)=O)NC(=O)[C@H](CCC(N)=O)NC1=O (YIQNCPLG-NH2; linker N-5 via X1)
